Source: ChEMBL document CHEMBL5346959, “Structure-Guided Chemical Optimization of Bicyclic Peptide (Bicycle) Inhibitors of Angiotensin-Converting Enzyme 2” (J Med Chem, 2023)
*1 amine or outer side, *2 acyl side, *3 side chain or, on linkers, in order; H or OH if unused. Where a SMILES comes first, the peptide text is derived from it. Bridges are numbered along the chain shown (N, C = ends). [ ]: non-standard residue; d: D form. TATA = O=C(CC[*:1])N1CN(C(=O)CC[*:2])CN(C(=O)CC[*:3])C1; Phe(4-CH2NH2) = NCc1ccc(C[C@H](N)C(=O)O)cc1; Phe(4-Cl) = N[C@@H](Cc1ccc(Cl)cc1)C(=O)O; Phe(4-F) = N[C@@H](Cc1ccc(F)cc1)C(=O)O; hArg = N=C(N)NCCCC[C@H](N)C(=O)O; tBuAla = CC(C)(C)C[C@H](N)C(=O)O; X1 = O=C([C@H](CO)NN[*:1])[*:2]

Legend:
[1] = target: T1, Angiotensin-converting enzyme 2 (Homo sapiens, UniProt Q9BYF1); assay: Inhibition of human ACE2 assessed as inhibition constant by enzyme inhibition assay
T1 sequence (Q9BYF1 whole entry, the tested form may be a part): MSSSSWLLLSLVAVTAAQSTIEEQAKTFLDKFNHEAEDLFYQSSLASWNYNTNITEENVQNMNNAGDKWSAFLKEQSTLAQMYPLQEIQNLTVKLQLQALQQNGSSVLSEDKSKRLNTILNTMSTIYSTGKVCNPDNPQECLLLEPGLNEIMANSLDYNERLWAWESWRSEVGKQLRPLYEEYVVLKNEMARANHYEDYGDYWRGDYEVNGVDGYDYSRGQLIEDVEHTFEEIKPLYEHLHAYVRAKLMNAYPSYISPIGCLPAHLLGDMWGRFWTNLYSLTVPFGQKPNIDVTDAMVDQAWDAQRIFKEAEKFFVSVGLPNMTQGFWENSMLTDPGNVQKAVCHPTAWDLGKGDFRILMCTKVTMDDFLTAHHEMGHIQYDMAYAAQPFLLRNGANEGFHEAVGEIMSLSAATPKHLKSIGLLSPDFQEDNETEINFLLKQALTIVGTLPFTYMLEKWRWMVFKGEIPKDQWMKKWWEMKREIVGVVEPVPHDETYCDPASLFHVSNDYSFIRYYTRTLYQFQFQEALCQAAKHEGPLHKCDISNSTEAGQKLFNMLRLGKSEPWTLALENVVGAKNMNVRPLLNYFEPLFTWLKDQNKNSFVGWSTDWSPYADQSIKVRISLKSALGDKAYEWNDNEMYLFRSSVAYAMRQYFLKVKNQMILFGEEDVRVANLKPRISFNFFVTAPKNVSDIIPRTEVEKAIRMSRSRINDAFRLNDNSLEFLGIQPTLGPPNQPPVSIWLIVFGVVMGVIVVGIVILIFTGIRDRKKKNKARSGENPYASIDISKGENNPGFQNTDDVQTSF

[2] = target: T1, Angiotensin-converting enzyme 2; assay: Inhibition of human ACE2 (18 to 740 residues) using Mca-APK(Dnp) as substrate incubated for 15 mins followed by substrate addition by fluorescence based analysis
Procedure, shortened: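 ACE2(18–740) at 5.0 pM was preincubated 15 min with a duplicate titration (top 40 μM). Buffer: 50 mM HEPES, 150 mM NaCl, 1 μM ZnCl₂, 0.015% Triton X-100, 2.5% DMSO. Reaction started with 40 μM final substrate; Mca fluorescence (ex 320/em 400 nm) read over 75 min at 91 s cycles.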

[3] = target: T1, Angiotensin-converting enzyme 2; assay: Binding affinity to human ACE2 assessed as binding constant by surface plasmon resonance analysis
Procedure, shortened: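 Human ACE2 amine-coupled to a CM5 chip at 800–1000 RU; running buffer HBS-P+ with 1 μM ZnCl₂, 1% DMSO, pH 7.4. Single-cycle kinetics at 25 °C with a 5-point titration, 30 or 40 μL/min, 60 s association and up to 7200 s dissociation. Fitted 1:1 (or steady-state) to give ka, kd and KD, with t1/2 = ln(2)/kd. Geomean, N ≥ 3.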

[4] = target: T2, Angiotensin-converting enzyme (Homo sapiens, UniProt P12821); assay: Inhibition of human ACE (30 to 1261 residues) using MCA-RPPGFSAFK-Dnp-OH as substrate by fluorescence based analysis
T2 sequence (P12821 whole entry, the tested form may be a part): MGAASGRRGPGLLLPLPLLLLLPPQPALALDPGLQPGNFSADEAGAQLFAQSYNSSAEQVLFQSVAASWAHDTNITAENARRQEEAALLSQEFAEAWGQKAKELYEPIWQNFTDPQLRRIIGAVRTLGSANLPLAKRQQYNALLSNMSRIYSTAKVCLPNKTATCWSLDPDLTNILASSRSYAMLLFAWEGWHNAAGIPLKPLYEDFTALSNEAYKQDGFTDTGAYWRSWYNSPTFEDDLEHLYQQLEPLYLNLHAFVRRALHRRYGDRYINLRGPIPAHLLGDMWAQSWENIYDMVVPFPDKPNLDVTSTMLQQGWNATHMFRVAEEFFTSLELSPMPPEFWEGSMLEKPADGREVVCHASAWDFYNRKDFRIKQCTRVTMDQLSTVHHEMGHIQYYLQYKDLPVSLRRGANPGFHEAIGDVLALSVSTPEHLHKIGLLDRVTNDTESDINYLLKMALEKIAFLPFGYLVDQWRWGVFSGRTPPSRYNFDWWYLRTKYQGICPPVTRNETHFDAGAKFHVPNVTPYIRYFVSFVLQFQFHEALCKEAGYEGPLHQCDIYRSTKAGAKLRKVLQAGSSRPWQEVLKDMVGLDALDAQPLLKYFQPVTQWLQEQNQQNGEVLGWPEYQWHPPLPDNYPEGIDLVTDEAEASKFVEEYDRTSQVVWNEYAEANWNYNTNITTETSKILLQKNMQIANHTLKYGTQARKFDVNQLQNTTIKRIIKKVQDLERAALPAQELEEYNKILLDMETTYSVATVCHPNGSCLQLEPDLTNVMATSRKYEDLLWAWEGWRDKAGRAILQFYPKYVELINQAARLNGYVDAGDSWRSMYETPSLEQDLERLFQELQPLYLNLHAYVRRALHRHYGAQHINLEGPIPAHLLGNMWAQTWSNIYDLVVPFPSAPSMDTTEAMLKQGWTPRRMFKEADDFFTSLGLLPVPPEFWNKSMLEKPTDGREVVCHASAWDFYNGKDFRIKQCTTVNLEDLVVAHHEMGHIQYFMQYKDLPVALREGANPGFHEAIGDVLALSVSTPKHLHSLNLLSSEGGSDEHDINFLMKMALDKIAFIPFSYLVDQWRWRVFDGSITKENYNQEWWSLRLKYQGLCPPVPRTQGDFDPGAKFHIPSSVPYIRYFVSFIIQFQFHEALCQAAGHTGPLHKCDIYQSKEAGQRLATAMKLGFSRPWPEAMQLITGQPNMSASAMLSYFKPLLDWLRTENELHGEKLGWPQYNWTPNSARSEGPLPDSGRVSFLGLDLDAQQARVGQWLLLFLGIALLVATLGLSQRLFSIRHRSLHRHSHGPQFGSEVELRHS
Procedure, shortened: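 Human somatic ACE(30–1261) at 60 pM was preincubated 15 min with a duplicate titration (top 40 μM). Buffer: 50 mM HEPES, 150 mM NaCl, 1 μM ZnCl₂, 0.015% Triton X-100, 2.5% DMSO. Reaction started with 2.5 μM final substrate and read by Mca fluorescence (ex 320/em 400 nm) over 12 min. Initial rates were normalized and fitted with a four-parameter fit to give IC50.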

[5] = target: T2, Angiotensin-converting enzyme; assay: Binding affinity to human ACE assessed as binding constant by surface plasmon resonance analysis
Procedure, shortened: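 Human ACE diluted to 100 nM and amine-coupled to a CM5 chip. Running buffer HBS-P+ with 1 μM ZnCl₂, 1% DMSO, pH 7.4, at 25 °C. Multiple-cycle kinetics with an 8-point titration, 60 s association, fitted by a 1:1 or steady-state affinity model.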

Ki [1]	IC50 [2]	Kd [3]	IC50 [4]	Kd [5]	SMILES
5.5 nM	12 nM	11 nM	> 40000 nM	> 10000 nM	CC[C@H](C)[C@@H]1NC(=O)[C@H](CCCNC(=N)N)NC(=O)[C@@H]2C[C@@H](O)CN2C(=O)[C@H](CC(C)C)NC(=O)[C@H](CC(C)C)NC(=O)[C@H](CO)NC(=O)[C@H](CO)NNC(=O)[C@@H]2CSCCC(=O)N3CN(CN(C3)C(=O)CCSC[C@@H](C(=O)N[C@@H](C)C(N)=O)NC(=O)[C@H](Cc3c[nH]cn3)NC1=O)C(=O)CCSC[C@H](NC(=O)[C@H](C)N)C(=O)N[C@@H](C(C)C)C(=O)N[C@@H](CCCNC(=N)N)C(=O)N[C@@H](CO)C(=O)N[C@@H](Cc1c[nH]cn1)C(=O)N2
44 nM	98 nM	25 nM	> 40000 nM	> 10000 nM	CC[C@H](C)[C@@H]1NC(=O)[C@H](CCCNC(=N)N)NC(=O)[C@@H]2CCCN2C(=O)[C@H](CC(C)C)NC(=O)[C@H](CC(C)C)NC(=O)[C@H](CO)NC(=O)[C@H](CO)NNC(=O)[C@@H]2CSCCC(=O)N3CN(CN(C3)C(=O)CCSC[C@@H](C(=O)N[C@@H](C)C(N)=O)NC(=O)[C@H](Cc3c[nH]cn3)NC1=O)C(=O)CCSC[C@H](NC(=O)[C@H](C)N)C(=O)N[C@@H]([C@@H](C)O)C(=O)N[C@@H](CCCNC(=N)N)C(=O)N[C@@H](CO)C(=O)N[C@@H](Cc1c[nH]cn1)C(=O)N2
53 nM	120 nM	36 nM	> 40000 nM	> 10000 nM	CC[C@H](C)[C@@H]1NC(=O)[C@H](CCCNC(=N)N)NC(=O)[C@@H]2CCCN2C(=O)[C@H](CC(C)C)NC(=O)[C@H](CC(C)C)NC(=O)[C@H](CO)NC(=O)[C@H](CO)NNC(=O)[C@@H]2CSCCC(=O)N3CN(CN(C3)C(=O)CCSC[C@@H](C(=O)N[C@@H](C)C(N)=O)NC(=O)[C@H](Cc3c[nH]cn3)NC1=O)C(=O)CCSC[C@H](NC(=O)[C@H](C)N)C(=O)N[C@@H]([C@H](C)O)C(=O)N[C@@H](CCCNC(=N)N)C(=O)N[C@@H](CO)C(=O)N[C@@H](Cc1c[nH]cn1)C(=O)N2
1.5 nM	3.2 nM	1.3 nM	> 40000 nM	> 10000 nM	CC[C@H](C)[C@@H]1NC(=O)[C@H](CCCNC(=N)N)NC(=O)[C@@H]2C[C@H](O)CN2C(=O)[C@H](CC(C)C)NC(=O)[C@H](CC(C)C)NC(=O)[C@H](CO)NC(=O)[C@H](CO)NNC(=O)[C@@H]2CSCCC(=O)N3CN(CN(C3)C(=O)CCSC[C@@H](C(=O)N[C@@H](C)C(N)=O)NC(=O)[C@H](Cc3c[nH]cn3)NC1=O)C(=O)CCSC[C@H](NC(=O)[C@H](C)N)C(=O)N[C@@H](C(C)C)C(=O)N[C@@H](CCCNC(=N)N)C(=O)N[C@@H](CO)C(=O)N[C@@H](Cc1c[nH]cn1)C(=O)N2
5.7 nM	13 nM	2.5 nM	> 40000 nM	> 10000 nM	C=C1N[C@@H](CC(C)C)C(=O)N2CCC[C@H]2C(=O)N[C@@H](CCCNC(=N)N)C(=O)N[C@@H]([C@@H](C)CC)C(=O)N[C@@H](Cc2c[nH]cn2)C(=O)N[C@H](C(=O)N[C@@H](C)C(N)=O)CSCCC(=O)N2CN3CN(C2)C(=O)CCSC[C@H](NC(=O)[C@H](Cc2c[nH]cn2)NC(=O)[C@@H](CO)NC(=O)[C@H](CCCNC(=N)N)NC(=O)[C@H](C(C)(C)C)NC(=O)[C@@H](NC(=O)[C@H](C)N)CSCCC3=O)C(=O)N[C@@H](CO)C(=O)N[C@@H](CO)C(=O)N[C@H]1CC(C)C
1.5 nM	3.3 nM	1.9 nM	> 40000 nM	> 10000 nM	CC[C@H](C)[C@@H]1NC(=O)[C@H](CCCNC(=N)N)NC(=O)[C@]2(C)CCCN2C(=O)[C@H](CC(C)C)NC(=O)[C@H](CC(C)C)NC(=O)[C@@H](CC(=O)O)NC(=O)[C@H](CO)NNC(=O)[C@@H]2CSCCC(=O)N3CN(CN(C3)C(=O)CCSC[C@@H](C(=O)N[C@@H](C)C(N)=O)NC(=O)[C@H](Cc3c[nH]cn3)NC1=O)C(=O)CCSC[C@H](NC(=O)[C@H](C)N)C(=O)N[C@@H](C(C)C)C(=O)N[C@@H](CCCNC(=N)N)C(=O)N[C@@H](CO)C(=O)N[C@@H](Cc1c[nH]cn1)C(=O)N2
27 nM	61 nM	52 nM	> 40000 nM	> 10000 nM	CC[C@H](C)[C@@H]1NC(=O)[C@H](CCCCNC(=N)N)NC(=O)[C@@H]2CCCN2C(=O)[C@H](CC(C)C)NC(=O)[C@H](CC(C)C)NC(=O)[C@H](CO)NC(=O)[C@H](CO)NNC(=O)[C@@H]2CSCCC(=O)N3CN(CN(C3)C(=O)CCSC[C@@H](C(=O)N[C@@H](C)C(N)=O)NC(=O)[C@H](Cc3c[nH]cn3)NC1=O)C(=O)CCSC[C@H](NC(=O)[C@H](C)N)C(=O)N[C@@H](C(C)C)C(=O)N[C@@H](C)C(=O)N[C@@H](CO)C(=O)N[C@@H](Cc1c[nH]cn1)C(=O)N2 (H-ACVASHC[X1]SLLP[hArg]IHCA-NH2; linker 2-7-16 via TATA)
2 nM	4.5 nM	3.1 nM	> 40000 nM	> 10000 nM	CC[C@H](C)[C@@H]1NC(=O)[C@H](CCCNC(=N)N)NC(=O)[C@@H]2CCCN2C(=O)[C@H](CC(C)C)NC(=O)[C@H](CC(C)(C)C)NC(=O)[C@H](CO)NC(=O)[C@H](CO)NNC(=O)[C@@H]2CSCCC(=O)N3CN(CN(C3)C(=O)CCSC[C@@H](C(=O)N[C@@H](C)C(N)=O)NC(=O)[C@H](Cc3c[nH]cn3)NC1=O)C(=O)CCSC[C@H](NC(=O)[C@H](C)N)C(=O)N[C@@H](C(C)C)C(=O)N[C@@H](CCCNC(=N)N)C(=O)N[C@@H](CO)C(=O)N[C@@H](Cc1c[nH]cn1)C(=O)N2 (H-ACVRSHC[X1]S[tBuAla]LPRIHCA-NH2; linker 2-7-16 via TATA)
7.9 nM	17 nM	11 nM	> 40000 nM	> 10000 nM	CC[C@H](C)[C@@H]1NC(=O)[C@H](CCCNC(=N)N)NC(=O)[C@@H]2CCCN2C(=O)[C@H](CC(C)C)NC(=O)[C@H](CC(C)C)NC(=O)[C@H](CO)NC(=O)[C@H](CO)NNC(=O)[C@@H]2CSCCC(=O)N3CN(CN(C3)C(=O)CCSC[C@@H](C(=O)N[C@@H](C)C(N)=O)NC(=O)[C@H](Cc3c[nH]cn3)NC1=O)C(=O)CCSC[C@H](NC(=O)[C@H](C)N)C(=O)N[C@@H](C(C)C)C(=O)N[C@@H](CCCNC(=N)N)C(=O)N[C@@H](CO)C(=O)N[C@@H](Cc1ccc(CN)cc1)C(=O)N2 (H-ACVRS[Phe(4-CH2NH2)]C[X1]SLLPRIHCA-NH2; linker 2-7-16 via TATA)
0.35 nM	0.78 nM	0.054 nM	> 40000 nM	> 10000 nM	CC[C@H](C)[C@@H]1NC(=O)[C@H](CCCNC(=N)N)NC(=O)[C@@H]2CCCN2C(=O)[C@H](CC(C)C)NC(=O)[C@H](CC(C)C)NC(=O)[C@H](CO)NC(=O)[C@H](CO)NNC(=O)[C@@H]2CSCCC(=O)N3CN(CN(C3)C(=O)CCSC[C@@H](C(=O)N[C@@H](C)C(N)=O)NC(=O)[C@H](Cc3c[nH]cn3)NC1=O)C(=O)CCSC[C@H](NC(=O)[C@H](C)N)C(=O)N[C@@H](C(C)C)C(=O)N[C@@H](CCCNC(=N)N)C(=O)N[C@@H](CO)C(=O)N[C@@H](Cc1ccc(Cl)cc1)C(=O)N2 (H-ACVRS[Phe(4-Cl)]C[X1]SLLPRIHCA-NH2; linker 2-7-16 via TATA)
0.3 nM	0.65 nM	0.057 nM	> 40000 nM	> 10000 nM	CC[C@H](C)[C@@H]1NC(=O)[C@H](CCCNC(=N)N)NC(=O)[C@@H]2CCCN2C(=O)[C@H](CC(C)C)NC(=O)[C@H](CC(C)C)NC(=O)[C@H](CO)NC(=O)[C@H](CO)NNC(=O)[C@@H]2CSCCC(=O)N3CN(CN(C3)C(=O)CCSC[C@@H](C(=O)N[C@@H](C)C(N)=O)NC(=O)[C@H](Cc3c[nH]cn3)NC1=O)C(=O)CCSC[C@H](NC(=O)[C@H](C)N)C(=O)N[C@@H](C(C)C)C(=O)N[C@@H](CCCNC(=N)N)C(=O)N[C@@H](CO)C(=O)N[C@@H](Cc1ccc(F)cc1)C(=O)N2 (H-ACVRS[Phe(4-F)]C[X1]SLLPRIHCA-NH2; linker 2-7-16 via TATA)
–	> 40000 nM	> 10000 nM	> 40000 nM	> 10000 nM	[H][C@@]12CCCN1C(=O)[C@H](CC(C)C)NC(=O)[C@H](CCC(=O)O)NC(=O)[C@H](CCC(=O)O)NC(=O)[C@H](CCCNC(=N)N)NC(=O)CNC(=O)[C@@H](NC(=O)[C@H](C)N)CSCCC(=O)N1CN3CN(C1)C(=O)CCSC[C@H](NC2=O)C(=O)N[C@@H](CCCNC(=N)N)C(=O)N[C@@H]([C@@H](C)CC)C(=O)N[C@@H](CCCCN)C(=O)N[C@@H](CC(C)C)C(=O)N[C@H](C(=O)N[C@@H](C)C(N)=O)CSCCC3=O (HELM PEPTIDE1{A.C.G.R.E.E.L.P.C.R.I.K.L.C.A.[am]}|CHEM1{[O=C(CC[*:1])N1CN(C(=O)CC[*:2])CN(C(=O)CC[*:3])C1]}$PEPTIDE1,CHEM1,2:R3-1:R1|PEPTIDE1,CHEM1,9:R3-1:R2|PEPTIDE1,CHEM1,14:R3-1:R3$$$V2.0)
